{"data": "Results of several laboratories", "CTSV": "Cathepsin L2 (CTSV, Homo sapiens, UniProt O60911)", "EDNRB": "Endothelin receptor type B (EDNRB, Homo sapiens, UniProt P24530)", "MAOB": "Amine oxidase [flavin-containing] B (MAOB, Homo sapiens, UniProt P27338)", "MMP9 Q279R": "Matrix metalloproteinase-9 (MMP9, Homo sapiens, UniProt P14780, Q279R)", "note": "Compare with care: the assays were run in different laboratories."}
{"Compound": "CC(C)C[C@H](NC(=O)[C@H]1O[C@@H]1C(=O)O)C(=O)NCCCCN=C(N)N", "target": "CTSV", "assay": "enzyme activity, inhibitor", "conditions": "0.5 µM", "inhibition": "94%"}
{"Compound": "CN(CCN1CCC(OC(=O)Nc2ccccc2-c2ccccc2)CC1)C(=O)c1ccc(CN2CCC(C(N)=O)CC2)cc1", "target": "EDNRB", "assay": "ligand displacement, radioligand", "conditions": "1 µM", "inhibition": "11%"}
{"Compound": "CN1CCN(CCOc2ccc3occc(=O)c3c2)CC1", "target": "MAOB", "assay": "enzyme activity, inhibitor, fluorescence", "conditions": "10 µM", "inhibition": "12%"}
{"Compound": "COc1ccc(S(=O)(=O)N(CC(=O)NO)CC(C)C)cc1", "target": "MMP9 Q279R", "assay": "enzyme activity, inhibitor", "conditions": "1 nM", "inhibition": "27%"}
{"Compound": "COc1cc(Nc2ncc(F)c(Nc3ccc4c(n3)NC(=O)C(C)(C)O4)n2)cc(OC)c1OC", "target": "NUAK family SNF1-like kinase 2 (NUAK2, Homo sapiens, UniProt Q9H093)", "assay": "binding, competition with immobilised ligand", "conditions": "10 µM", "inhibition": "97%"}
{"Compound": "CC(C)N1CCC[C@H]1CNC(=O)c1cn(C2CCCC2)c(=O)c2c1c1ccccc1n2C", "target": "EDNRB", "assay": "ligand displacement, radioligand", "conditions": "10 µM", "inhibition": "3%"}
{"Compound": "CCOC(=O)c1ccc(OC(=O)CCCCCNC(=N)N)cc1", "target": "CTSV", "assay": "enzyme activity, inhibitor", "conditions": "10 µM", "inhibition": "3%"}
{"Compound": "Cc1ncc(C)n2nc(/C=C/c3nc(N4CCCC4)cc(N4CCOCC4)n3)nc12", "target": "Matrix metalloproteinase-9 (MMP9, Homo sapiens, UniProt P14780)", "assay": "enzyme activity, inhibitor", "conditions": "10 µM", "inhibition": "12%"}
{"Compound": "O=C(Nc1cccnn1)N1CCN([C@@H]2CCOc3cc(C(F)(F)F)ccc32)CC1", "target": "EDNRB", "assay": "cell-free assay", "conditions": "20 µM", "inhibition": "-5%"}
{"Compound": "Cc1ccc(OP(=O)(Oc2ccc(C)cc2)Oc2ccc(C)cc2)cc1", "target": "Cholinesterase (Bche, Mus musculus, UniProt Q03311)", "assay": "enzyme activity, inhibitor", "system": "mouse", "conditions": "oral, 240 mg/kg", "inhibition": "20%"}
{"Compound": "O=c1ccoc2ccc(OCCCCN3CCCCC3)cc12", "target": "MAOB", "assay": "enzyme activity, inhibitor, fluorescence", "conditions": "10 µM", "inhibition": "63%"}
{"Compound": "N=C(N)c1ccc2cc(OC(=O)c3ccc(N=C(N)N)cc3)ccc2c1", "target": "MMP9 Q279R", "assay": "enzyme activity, inhibitor", "conditions": "10 µM", "inhibition": "11%"}
{"Compound": "C[C@H](C(=O)N[C@H]1COc2ccccc2[C@@H]1S(C)(=O)=O)c1ccc(F)cc1", "target": "MAOB", "assay": "enzyme activity, inhibitor", "conditions": "10 µM", "inhibition": "11%"}
{"Compound": "COCc1c(-c2cc3cc(C)cc(OC)c3s2)c2c(N)ncnn2c1CN1CCNC(=O)C1", "target": "EDNRB", "assay": "ligand displacement, radioligand", "conditions": "10 µM", "inhibition": "-1%"}
